These results are taken from ChEMBL document CHEMBL4665831, “Ultrapotent Inhibitor of Clostridioides difficile Growth, Which Suppresses Recurrence In Vivo” (J Med Chem, 2020).

For orientation: IC50 means the midpoint of a concentration-inhibition curve.

Data set [1] deals with Enterococcus faecium. Briefly: Antimicrobial activity against vancomycin-resistant Enterococcus faecium ATCC 700221 assessed as reduction in microbial growth after 48 hrs by CLSI based broth microdilution method. The data set is classed as functional. In a few lines:
(§1)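 CLSI broth microdilution: strains were grown aerobically overnight on tryptone soy agar at 37°C. A 0.5 McFarland suspension was diluted to ~5 × 10^5 CFU/mL in cation-adjusted Mueller-Hinton broth (E. coli) or tryptone soy broth (enterococci), and agents were serially diluted.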

The subject of data set [2] is Enterococcus faecalis. Briefly: Antimicrobial activity against vancomycin-resistant Enterococcus […] ATCC 51299 assessed as reduction in microbial growth after 48 hrs by CLSI based broth microdilution method. Format: functional. In outline: as §1
In general terms: Dilution methods test growth across graded concentrations, often in twofold steps.

For data set [3], the system named is Escherichia coli. Briefly: Antimicrobial activity against Escherichia coli JW55031 harboring TolC mutant assessed as reduction in microbial growth after 48 hrs by CLSI based broth microdilution method. The data set is classed as functional. In a few lines:
as §1

For data set [4], the system named is Clostridioides difficile. Briefly: Antimicrobial activity against Clostridioides difficile ATCC BAA 1801 assessed as reduction in microbial growth after 48 hrs by broth microdilution method. Format: functional. In outline: (§2)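 Broth microdilution: a 0.5 McFarland suspension was diluted in brain heart infusion supplemented (BHIS) broth to ~5 × 10^5 CFU/mL. Agents were serially diluted and plates incubated anaerobically at 37°C for 48 h.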

In data set [5] the test system is Clostridioides difficile. Briefly: Antimicrobial activity against Clostridioides difficile NR-13432 isolate 6 assessed as reduction in microbial growth after 48 hrs by broth microdilution method. The data set is classed as functional. In a few lines:
as §2

Data set [6] deals with Lactobacillus gasseri. Briefly: Antibacterial activity against Lactobacillus gasseri HM-400 assessed as reduction in microbial growth after 48 hrs by broth microdilution method. In outline: (§3)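 Gut commensal MICs by broth microdilution: a 0.5 McFarland suspension was diluted to ~5 × 10^5 CFU/mL in BHIS broth (Bacteroides) or MRS broth (Lactobacillus). Agents were serially diluted and incubated 48 h at 37°C. MIC was read by visual inspection of growth.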

Data set [7] has as its system Clostridioides difficile. Briefly: Antimicrobial activity against Clostridioides difficile NR-13435 isolate 9 assessed as reduction in microbial growth after 48 hrs by broth microdilution method. Format: functional. In a few lines: as §2
The subject of data set [8] is Clostridioides difficile. Briefly: Antimicrobial activity against Clostridioides difficile ATCC 43255 assessed as drug resistance by measuring frequency of mutation at 20 times of MIC after 48 hrs. Format: functional.
The subject of data set [9] is Clostridioides difficile. Briefly: Antimicrobial activity against Clostridioides difficile NR-32891 P13 assessed as reduction in microbial growth after 48 hrs by broth microdilution method. The data set is classed as functional. In outline: as §2
Data set [10] concerns Lactobacillus crispatus. Briefly: Antibacterial activity against Lactobacillus crispatus HM-103 assessed as reduction in microbial growth after 48 hrs by broth microdilution method. In a few lines:
as §3

The test system of data set [11] is Clostridioides difficile. Briefly: Antimicrobial activity against Clostridioides difficile NR-32904 P30 assessed as reduction in microbial growth after 48 hrs by broth microdilution method. Format: functional. In a few lines: as §2
In data set [12] the test system is Clostridioides difficile. Briefly: Antimicrobial activity against Clostridioides difficile NR-32883 P2 assessed as reduction in microbial growth after 48 hrs by broth microdilution method. Format: functional. In a few lines: as §2
Data set [13] concerns Bacteroides fragilis. Briefly: Antibacterial activity against Bacteroides fragilis HM-711 assessed as reduction in microbial growth after 48 hrs by broth microdilution method. The data set is classed as organism-based. In a few lines: as §3
The test system of data set [14] is Clostridioides difficile. Briefly: Antimicrobial activity against Clostridioides difficile ATCC 43255 assessed as reduction in microbial growth after 48 hrs by broth microdilution method. The data set is classed as functional. In outline: as §2
Data set [15] has as its system Clostridioides difficile. Briefly: Antibacterial activity against Clostridioides difficile ATCC 43255 infected in CDI mouse model assessed as bacterial recurrence at 10 mg/kg, po for 5 days and measured on day 21 relative to control. The data set is classed as functional. The note with it: time 21 day.
Data set [16] concerns Clostridioides difficile. Briefly: Antimicrobial activity against Clostridioides difficile ATCC 43255 assessed as drug resistance by measuring frequency of mutation at 15 times of MIC after 48 hrs. The data set is classed as functional.
The subject of data set [17] is Clostridioides difficile. Briefly: Antibacterial activity against Clostridioides difficile ATCC 43255 infected in CDI mouse model assessed as survival rate at 10 mg/kg, po for 5 days relative to control. The data set is classed as functional. To be noted: ATCC 43255, po, 120 h, time 5 day.
Data set [18] deals with Bacteroides fragilis. Briefly: Antibacterial activity against Bacteroides fragilis HM-709 assessed as reduction in microbial growth after 48 hrs by broth microdilution method. Format: organism-based. In outline:
as §3

Data set [19] has as its system Phocaeicola dorei. Briefly: Antibacterial activity against Bacteroides dorei HM-719 assessed as reduction in microbial growth after 48 hrs by broth microdilution method. Format: organism-based. In outline: as §3
In data set [20] the test system is Clostridioides difficile. Briefly: Antimicrobial activity against Clostridioides difficile NR-32895 P19 assessed as reduction in microbial growth after 48 hrs by broth microdilution method. The data set is classed as functional. In outline: as §2
Data set [21] deals with Lactobacillus crispatus. Briefly: Antibacterial activity against Lactobacillus crispatus HM-371 assessed as reduction in microbial growth after 48 hrs by broth microdilution method. In a few lines: as §3
In data set [22] the target is Cyclin-dependent kinase 2 (Homo sapiens, UniProt P24941). Briefly: Inhibition of human CDK2 expressed in sf9 insect cells.

Some results are limits rather than exact numbers.

As for `CC(=O)NC[C@H]1CN(c2ccc(N3CCOCC3)c(F)c2)C(=O)O1` [LINEZOLID], the MIC in data set [1] came to 3 µM; in [2] it was 3 µM; in data set [3] it was 47.4 µM.
As for `O=C(Nc1nnc(-c2ccc(F)cc2)o1)c1ccc(SC(F)(F)F)cc1`, the MIC in data set [4] was determined as 10.4 µM.
On the same count and under the same terms, with `COc1cccc(-c2nnc(NC(=O)c3ccc(SC(F)(F)F)cc3)o2)c1` the figure was 10.1 µM; with `CC(C)c1ccc(-c2nnc(NC(=O)c3ccc(SC(F)(F)F)cc3)o2)cc1`, 314 µM.
The same measure, in the same setting: as for `O=C(Nc1nnc(-c2ccccc2F)o1)c1ccc(SC(F)(F)F)cc1`, the figure is 10.4 µM.
On the same count and under the same terms, as for `O=C(Nc1nnc(-c2ccccn2)o1)c1ccc(SC(F)(F)F)cc1`, the figure is 21.8 µM.
With `COc1ccc(Cl)cc1-c1nnc(NC(=O)c2ccc(SC(F)(F)F)cc2)o1`, the MIC in [4] is 4.7 µM.
For the molecule `CN[C@H](CC(C)C)C(=O)N[C@H]1C(=O)N[C@@H](CC(N)=O)C(=O)N[C@H]2C(=O)N[C@H]3C(=O)N[C@H](C(=O)N[C@H](C(=O)O)c4cc(O)cc(O)c4-c4cc3ccc4O)[C@H](O)c3ccc(c(Cl)c3)Oc3cc2cc(c3O[C@@H]2O[C@H](CO)[C@@H](O)[C@H](O)[C@H]2O[C@H]2C[C@](C)(N)[C@H](O)[C@H](C)O2)Oc2ccc(cc2Cl)[C@H]1O` [VANCOMYCIN], the MIC was 0.2 µM in data set [5]; “<= 0.7 uM” in [6]; 0.7 µM in [7]; 0.4 µM in data set [9]; 1.4 µM in data set [10]; 0.7 µM in [11]. In addition, the MIC in data set [12] is 0.4 µM; in data set [13], 44.2 µM; in data set [14], 0.7 µM; in data set [2], greater than 44.2 µM; in data set [3] it was greater than 44.2 µM; in data set [18], 22.1 µM. Also, the MIC is 0.7 µM in data set [4], 44.2 µM in data set [19], 0.7 µM in [20] and 1.4 µM in data set [21]. The Activity is <1.1 10^-9No_unit in data set [8], 83.3% in data set [15] and <1.1 10^-9No_unit in data set [16]. Besides, the survival at 10 mg/kg in [17] amounted to 100%.
As for `O=C(Nc1nnc(-c2ccccc2)o1)c1ccc(SC(F)(F)F)cc1`, the MIC in data set [4] is 5.5 µM.
Same read-out and setting: as for `O=C(Nc1nnc(-c2cccs2)o1)c1ccc(SC(F)(F)F)cc1`, the figure is 1.4 µM.
In the case of `O=C(Nc1nnc(-c2ccc(C(F)(F)F)cc2)o1)c1ccc(SC(F)(F)F)cc1`, the MIC in data set [4] is 0.29 µM.
For the molecule `CCc1c(Cl)c(O)c(Cl)c(O)c1C(=O)O[C@H]1[C@H](O)[C@H](OC)[C@H](OC/C2=C\C=C\C[C@H](O)/C(C)=C/[C@H](CC)[C@@H](O[C@@H]3OC(C)(C)[C@@H](OC(=O)C(C)C)[C@H](O)[C@@H]3O)/C(C)=C/C(C)=C/C[C@@H]([C@@H](C)O)OC2=O)O[C@@H]1C` [FIDAXOMICIN], the MIC was 0.06 µM in data set [5]; greater than 60.5 µM in [6]; 0.06 µM in [7]; 0.01 µM in data set [9]; greater than 60.5 µM in [10]; 0.01 µM in [11]. In addition, the MIC in [12] is 0.03 µM; in data set [13], greater than 60.5 µM; in data set [14] it was 0.01 µM; in [18] it was greater than 60.5 µM; in data set [4] it was 0.06 µM; in data set [19], greater than 60.5 µM. For the same molecule, the results for the MIC in [20] and in data set [21] were 0.03 µM and greater than 60.5 µM, respectively.
In the case of `CN1CC[C@H](c2c(O)cc(O)c3c(=O)cc(-c4ccccc4)oc23)[C@H](O)C1`, half-maximal inhibition in data set [22] (IC50) required 2400 nM.
For the molecule `O=C(Nc1nnc(-c2cccc(C(F)(F)F)c2)o1)c1ccc(SC(F)(F)F)cc1`, the MIC in [4] amounted to 0.04 µM.
The same measure, in the same setting: as for `O=C(Nc1nnc(-c2ccc(Cl)cc2)o1)c1ccc(SC(F)(F)F)cc1`, the figure is 5 µM.
For the molecule `Cc1ncc([N+](=O)[O-])n1CCO` [METRONIDAZOLE], the MIC in data set [5] is 1.46 µM; in data set [6] it was greater than 373.9 µM; in data set [7], 0.7 µM; in data set [9], 0.7 µM; in data set [10] it was greater than 373.9 µM; in data set [11], 1.46 µM. Further, the MIC in [12] is 0.7 µM; in data set [13] it was 5.84 µM; in [1] it was greater than 374 µM; in data set [14], 1.46 µM; in data set [2], greater than 374 µM; in data set [18], 11.68 µM. The MIC was 1.46 µM in [4], 5.84 µM in data set [19], 1.46 µM in [20] and greater than 373.9 µM in data set [21].
Regarding `O=C(Nc1nnc(-c2cccc(F)c2)o1)c1ccc(SC(F)(F)F)cc1`, the MIC in data set [4] is 0.08 µM.
For the molecule `COc1ccc(-c2nnc(NC(=O)c3ccc(SC(F)(F)F)cc3)o2)cc1`, the MIC in [4] amounted to 10.1 µM.
Same read-out and setting: with `O=C(Nc1nnc(-c2ccccc2Cl)o1)c1ccc(SC(F)(F)F)cc1` the figure was 10 µM; with `O=C(Nc1nnc(-c2cccc(Cl)c2)o1)c1ccc(SC(F)(F)F)cc1`, 0.08 µM; with `Cc1ccc(-c2nnc(NC(=O)c3ccc(SC(F)(F)F)cc3)o2)cc1`, 10.5 µM.
For the molecule GENTAMICIN, the MIC in [3] was found to be 0.52 µM.
Turning to `O=C(Nc1nnc(-c2ccc(Cl)cc2Cl)o1)c1ccc(SC(F)(F)F)cc1`, the MIC in data set [4] was 0.07 µM.
